Test results published in ChEMBL document CHEMBL1152982, “Synthetic analogue of rocaglaol displays a potent and selective cytotoxicity in cancer cells: involvement of apoptosis inducing factor and caspase-12” (J Med Chem, 2009).
The source made the active and inactive calls. The calls are words filed in the database; no cut-off is given here.

Legend:
[1] = system: Mus musculus; experiment: Toxicity in B6 mouse assessed as diarrhea at 0.1 mg/kg, ip twice a day for 4 consecutive days measured on day 13; format: organism-based; design: dose 0.1 mg/kg, route intraperitoneal; details: in vivo
Outline: (§1)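 Male B6 mice dosed i.p. at 0.1 mg/kg twice daily for four consecutive days; body weight recorded daily over 13 days and signs of acute toxicity such as diarrhea noted.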

[2] = system: H9c2; experiment: Cytotoxicity against rat H9c2 cells at 20 nM after 48 hrs by FACS analysis; format: cell-based; details: h9c2, 48 h, 0.02 µM
Outline: (§2)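 Rat H9c2 cardiomyoblasts treated 24 h (0.5-50 nM) or 24, 48 and 72 h (20 nM) versus vehicle; annexin V plus propidium iodide labeling and FACS for apoptosis; viability in parallel by MTS; doxorubicin 1 μM as positive control.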

[3] = system: KB; experiment: Cytotoxicity against human KB cells after 72 hrs by MTS assay; format: functional, cell-based
Outline: (§3)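 Human cancer lines treated for 72 h and proliferation/viability read by MTS assay; dose-response curves in duplicate with IC50 taken from the curves; MCF7R is the P-gp (MDR1)-expressing resistant line.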

[4] = system: MCF7; experiment: Cytotoxicity against human MCF7 cells after 72 hrs by MTS assay; format: functional, cell-based; details: Homo sapiens, MCF7, 72 h; read-out: IC50; outline: as §3
[5] = system: MCF7; experiment: Cytotoxicity against human MCF7 cells expressing P-glycoprotein after 72 hrs by MTS assay; format: functional, cell-based; details: Homo sapiens, MCF7, 72 h; read-out: IC50; outline: as §3
[6] = system: HCT-116; experiment: Cytotoxicity against human HCT116 cells after 72 hrs by MTS assay; format: functional, cell-based; details: HCT-116, 72 h; outline: as §3
[7] = system: HCT-15; experiment: Cytotoxicity against human HCT15 cells after 72 hrs by MTS assay; format: functional, cell-based; details: Homo sapiens, HCT-15, 72 h; read-out: IC50; outline: as §3
[8] = system: HL-60; experiment: Cytotoxicity against human HL60 cells after 72 hrs by MTS assay; format: functional, cell-based; details: HL-60, 72 h
Outline: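 HL60 cells exposed to compound for 72 h; proliferation/viability read by MTS assay. IC50 taken from dose-response curves run in duplicate.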

[9] = molecular target: ATP-dependent translocase ABCB1 (Homo sapiens, UniProt P08183); experiment: Inhibition of P-glycoprotein expressing human MCF7 cells assessed as change in rhodamine 123 efflux at 0.1 to 1 uM; format: cell-based
[10] = system: HepG2; experiment: Enhancement of doxorubicin-induced cytotoxicity against human HepG2 cells after 72 hrs by MTS assay; format: functional, cell-based
Outline: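 HepG2 cells given the test agent alone or together with 150 nM doxorubicin for 72 h; proliferation by MTS assay; duplicate experiments, n = 3.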

[11] = system: H9c2; experiment: Induction of apoptosis in rat H9c2 cells at 0.5 to 50 nM after 24 hrs by FACS analysis; format: cell-based; details: h9c2, 24 h, 0.05 µM; outline: as §2
[12] = system: H9c2; experiment: Induction of apoptosis in rat H9c2 cells at 20 nM after 48 hrs by FACS analysis; format: cell-based; details: h9c2, 48 h, 0.02 µM; outline: as §2
[13] = system: H9c2; experiment: Induction of apoptosis in rat H9c2 cells at 20 nM after 72 hrs by FACS analysis; format: cell-based; details: h9c2, 72 h, 0.02 µM; outline: as §2
[14] = system: HepG2; experiment: Cytotoxicity against human HepG2 cells after 72 hrs by MTS assay; format: functional, cell-based; details: Homo sapiens, HepG2, 72 h; read-out: IC50; outline: as §3
[15] = system: Mus musculus; experiment: Toxicity in B6 mouse assessed as body weight loss at 0.1 mg/kg, ip twice a day for 4 consecutive days measured on day 13; format: organism-based; design: dose 0.1 mg/kg, route intraperitoneal; details: in vivo; outline: as §1
[16] = system: HL-60; experiment: Cell cycle arrest in human HL60 cells assessed as increase in G0/G1 peak at 200 nM after 48 hrs by FACS analysis; format: functional, cell-based
Outline: (§4)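 HL60 cells treated for 48 h; vehicle control 1% DMSO, doxorubicin as positive control. Propidium iodide staining, DNA content by flow cytometry giving cell-cycle distribution (G2/M, G0-G1 peaks); n = 4, each sample in duplicate.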

[17] = system: HL-60; experiment: Cell cycle arrest in human HL60 cells assessed as increase in G0/G1 peak at 20 nM after 48 hrs by FACS analysis; format: functional, cell-based; outline: as §4
[18] = system: HL-60; experiment: Induction of apoptosis in human HL60 cells assessed as cell killing at 20 nM after 72 hrs by annexin V flow cytometry; format: functional, cell-based
Outline: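 HL60 cells treated with 20 nM for 72 h; apoptosis quantified by annexin V staining and flow cytometry.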

[19] = system: HL-60; experiment: Induction of apoptosis in human HL60 cells assessed as caspase 3/7-mediated DEVD-AMC substrate cleavage at 1 to 1000 nM after 48 hrs by spectroscopy; format: functional, cell-based
Outline: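 HL60 cells treated 48 h, doxorubicin as positive control; whole-cell extracts incubated with DEVD-AMC, fluorescence release followed over time; rate from slope of linear phase, expressed as fold-activation over DMSO-treated control.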

[20] = system: HL-60; experiment: Induction of apoptosis in human HL60 cells assessed as caspase 3/7-mediated DEVD-AMC substrate cleavage at 24 to 72 hrs by spectroscopy; format: functional, cell-based
[21] = system: HL-60; experiment: Induction of apoptosis in human HL60 cells assessed as […] mediated LEHD-AMC substrate cleavage at 1 to 1000 nM after 48 hrs by spectroscopy; format: functional, cell-based
[22] = system: HL-60; experiment: Induction of apoptosis in human HL60 cells assessed as caspase 9-mediated […]-AMC substrate cleavage at 1 to 1000 nM after 48 hrs by spectroscopy; format: functional, cell-based
[23] = system: HL-60; experiment: Antiproliferative activity against human HL60 cells at 50 nM in presence of caspase inhibitor Z-VAD-FMK; format: functional, cell-based
Outline: (§5)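 HL60 cells exposed for 72 h, with or without co-treatment with Z-VAD-FMK (50 μM), necrostatin-1 (50 μM) or 3-methyladenine (2 mM). Antiproliferative effect was compared against vehicle.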

[24] = system: HL-60; experiment: Antiproliferative activity against human HL60 cells at 50 nM in presence of […] inhibitor necrostatin 1; format: functional, cell-based; outline: as §5
[25] = system: HL-60; experiment: Antiproliferative activity against human HL60 cells at 50 nM in presence of […] inhibitor 3-methyladenine; format: functional, cell-based; outline: as §5
[26] = system: HL-60; experiment: Inhibition of proteasome activity in human HL60 cells at 2 to 20 nM
Outline: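 Lysates of HL60 cells incubated with compound; in vitro chymotrypsin-like and trypsin-like proteasome activities measured with fluorogenic AMC substrates (LLVY-AMC, RLR-AMC).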

[27] = species: Oryctolagus cuniculus; experiment: Inhibition of capped and polyadenylated luciferase mRNA […] in rabbit reticulocyte lysate at 10000 nM after 1 hr; format: functional
Outline: (§6)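 Cell-free translation of capped, polyadenylated luciferase mRNA in rabbit reticulocyte lysate, luciferase output as read-out; incubation 1 h; IC50 derived.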

[28] = system: HeLa; experiment: Induction of eIF-2alpha phosphorylation in human HeLa cells at 100 uM by Western blotting; format: functional, cell-based
Outline: (§7)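 HeLa cells treated 1 h with DMSO, sodium arsenite (500 μM, positive control) or compound (100 or 500 μM); 10 μg total protein by SDS-PAGE/Western blot with anti-eIF2α and anti-phospho-eIF2α, ECL detection.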

[29] = system: HeLa; experiment: Induction of eIF-2alpha phosphorylation in human HeLa cells at 500 uM by Western blotting; format: functional, cell-based; outline: as §7
[30] = system: HeLa; experiment: Induction of stress granules in human HeLa cells assessed as MLN51 and FMRP marker protein at >10 uM; format: functional, cell-based
Outline: (§8)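 HeLa on coverslips in DMEM/5% FCS, cultured 24 h, then exposed to 50 nM-500 μM for 30 min to 8 h; immunofluorescence for stress-granule markers MLN51 (rabbit) and FMRP (mouse); cycloheximide 10 μg/mL and puromycin 100 μg/mL (1 h) as positive controls.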

[31] = system: HeLa; experiment: Induction of stress granules in human HeLa cells assessed as MLN51 and FMRP marker protein at 100 uM after 2 hrs; format: functional, cell-based; outline: as §8
[32] = system: HeLa; experiment: Induction of stress granules in human HeLa cells assessed as MLN51 and FMRP marker protein at 500 nM after 8 hrs; format: functional, cell-based; outline: as §8
[33] = system: HeLa; experiment: Induction of stress granules in human HeLa cells assessed as MLN51 and FMRP marker protein at 100 uM after 8 hrs; format: functional, cell-based; outline: as §8
[34] = system: HeLa; experiment: Effect on apoptosis inducing factor localization into nucleus in human HeLa cells at 20 nM after 72 hrs; format: functional, cell-based
[35] = system: HeLa; experiment: Induction of apoptosis inducing factor translocation from […] to nucleus in human HeLa cells at 50 uM after 72 hrs by DAPI staining; format: functional, cell-based
Outline: (§9)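 HeLa cells treated 72 h with compound or vehicle; immunocytochemistry co-labeling with anti-AIF and anti-caspase-12 antibodies, nuclei stained with DAPI to assess nuclear localization.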

[36] = system: HeLa; experiment: Induction of caspase 12 translocation from endoplasmic reticulum to nucleus in human HeLa cells at 50 uM after 72 hrs by DAPI staining; format: functional, cell-based; outline: as §9
[37] = system: HL-60; experiment: Cytotoxicity against human HL60 cells at 20 uM after 72 hrs in presence of caspase 12 inhibitor ATAD; format: functional, cell-based
Outline: (§10)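 HL60 cells treated 72 h with or without caspase-12 inhibitor ATAD (10 μM) or m-calpain inhibitor N-acetyl-Leu-Leu-methioninal (20 μM); cytotoxicity compared with vehicle.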

[38] = system: HL-60; experiment: Cytotoxicity against human HL60 cells at 20 uM after 72 hrs in presence of m-calpain inhibitor N-acetyl-Leu-Leu-methioninal; format: functional, cell-based; outline: as §10
[39] = Inhibition of capped and polyadenylated luciferase mRNA in rabbit reticulocyte lysate; format: functional, Oryctolagus cuniculus; outline: as §6
[40] = system: H9c2; experiment: Cytotoxicity against rat H9c2 cells at 20 nM after 72 hrs by FACS analysis; format: cell-based; details: h9c2, 72 h, 0.02 µM; outline: as §2

Chain of ATP-dependent translocase ABCB1 (P08183 whole entry): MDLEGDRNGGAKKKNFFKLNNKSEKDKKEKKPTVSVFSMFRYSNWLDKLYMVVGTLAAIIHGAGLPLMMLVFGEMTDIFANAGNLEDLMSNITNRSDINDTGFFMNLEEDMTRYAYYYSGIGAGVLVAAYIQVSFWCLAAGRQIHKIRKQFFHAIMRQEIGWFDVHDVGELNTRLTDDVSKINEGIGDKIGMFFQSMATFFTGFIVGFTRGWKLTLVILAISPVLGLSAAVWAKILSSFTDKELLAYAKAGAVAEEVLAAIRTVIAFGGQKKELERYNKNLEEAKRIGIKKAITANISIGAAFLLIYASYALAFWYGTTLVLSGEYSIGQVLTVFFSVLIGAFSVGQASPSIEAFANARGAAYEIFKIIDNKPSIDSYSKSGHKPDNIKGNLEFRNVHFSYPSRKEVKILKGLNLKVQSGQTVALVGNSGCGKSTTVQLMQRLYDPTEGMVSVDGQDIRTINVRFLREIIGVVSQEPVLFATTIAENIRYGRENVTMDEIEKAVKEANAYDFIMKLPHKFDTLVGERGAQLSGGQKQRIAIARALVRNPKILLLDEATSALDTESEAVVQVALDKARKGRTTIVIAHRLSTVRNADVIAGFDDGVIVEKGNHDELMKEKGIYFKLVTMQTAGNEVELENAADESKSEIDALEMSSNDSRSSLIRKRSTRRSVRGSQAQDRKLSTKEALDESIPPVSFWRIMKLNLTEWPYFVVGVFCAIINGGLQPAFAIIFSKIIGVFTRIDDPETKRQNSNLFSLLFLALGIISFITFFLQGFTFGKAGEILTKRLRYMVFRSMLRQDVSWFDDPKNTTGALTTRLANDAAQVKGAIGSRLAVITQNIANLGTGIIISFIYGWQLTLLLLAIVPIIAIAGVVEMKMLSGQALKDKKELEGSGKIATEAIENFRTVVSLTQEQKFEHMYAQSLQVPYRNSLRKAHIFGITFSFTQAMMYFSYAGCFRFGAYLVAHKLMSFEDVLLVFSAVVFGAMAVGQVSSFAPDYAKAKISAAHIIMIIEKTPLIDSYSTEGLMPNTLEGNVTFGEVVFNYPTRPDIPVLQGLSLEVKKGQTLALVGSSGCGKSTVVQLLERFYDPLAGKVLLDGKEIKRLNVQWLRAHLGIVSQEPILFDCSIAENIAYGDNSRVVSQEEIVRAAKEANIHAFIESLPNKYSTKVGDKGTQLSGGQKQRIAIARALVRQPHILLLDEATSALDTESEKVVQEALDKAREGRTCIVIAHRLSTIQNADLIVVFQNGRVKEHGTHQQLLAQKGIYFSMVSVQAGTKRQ

COc1cc(OC)c2c(c1)O[C@@]1(c3ccc(Br)cc3)[C@H](c3ccccc3)C[C@@H](O)[C@@]21O
Activity [1]: Non-toxic
Activity [2]: Non-toxic
IC50 [3]: < 1 nM
IC50 [4]: 1 nM
IC50 [5]: < 1 nM
IC50 [6]: < 1 nM
IC50 [7]: 1 nM
IC50 [8]: < 1 nM
Activity [9]: Not Active
Activity [10]: Active
Activity [11]: Not Active
Activity [12]: Not Active
Activity [13]: Not Active
IC50 [14]: 4 nM
Activity [15]: Non-toxic
Activity [16]: Active
Activity [17]: Active
Activity [18]: Active
Activity [19]: inactive
Activity [20]: inactive
Activity [21]: inactive
Activity [22]: inactive
Activity [23]: inactive
Activity [24]: inactive
Activity [25]: inactive
Activity [26]: inactive
Activity [27]: Active
Activity [28]: Active
Activity [29]: Active
Activity [30]: Active
Activity [31]: Active
Activity [32]: Active
Activity [33]: Active
Activity [34]: Active
Activity [35]: Active
Activity [36]: Active
Activity [37]: inactive
Activity [38]: Active
IC50 [39]: 200 nM
Activity [40]: Non-toxic
